Converted amounts (≈) assume the structure as drawn. The source made the active and inactive calls. The calls are words filed in the database; no cut-off is given here.

The nature of series [1]: Inhibition of Streptococcus agalactiae 4755 hyaluronidase at pH 7.4. Summed up:
(§1)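 Same turbidimetric hyaluronan-lyase assay at pH 7.4 (citrate–phosphate/NaCl): SagHyal4755 2.9 ng, hyaluronan (2 mg/ml stock), BSA, 3.8% DMSO final, 3 h at 37 °C. CTAB (2.5%, in 0.5 M NaOH) precipitation, 20 min at 25 °C, A600. Activity scaled between no-inhibitor and no-enzyme samples.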

Series [2] can be described thus: Inhibition of Streptococcus agalactiae 4755 hyaluronidase at pH 7.4 after 3 hrs by turbidimetric analysis. Summed up:
as §1

Series [3] deals with T1, Hyaluronidase (Bos taurus) (UniProt Q8SQG8+Q5E985). The series can be described thus: Inhibition of bovine testes hyaluronidase at 200 uM after 30 mins at pH 5 by turbidimetric analysis. Format: protein assay.
Series [4] concerns the target T1, Hyaluronidase (Bos taurus). The experiment in a line: Inhibition of bovine testes hyaluronidase at 380 uM after 30 mins at pH 5 by turbidimetric analysis. It counts as protein assay.
For series [5], the target named is T1, Hyaluronidase (Bos taurus). The experiment in a line: Inhibition of bovine testes hyaluronidase at 49 uM after 30 mins at pH 5 by turbidimetric analysis. Format: protein assay.
For series [6], the target named is T1, Hyaluronidase (Bos taurus). The series can be described thus: Inhibition of bovine testes hyaluronidase at 4200 uM after 30 mins at pH 5 by turbidimetric analysis. It counts as protein assay.
For series [7], the target named is T1, Hyaluronidase (Bos taurus). The series can be described thus: Inhibition of bovine testes hyaluronidase at 460 uM after 30 mins at pH 5 by turbidimetric analysis. It counts as protein assay.
Series [8] addresses T1, Hyaluronidase (Bos taurus). The experiment in a line: Inhibition of bovine testes hyaluronidase at 180 uM after 30 mins at pH 5 by turbidimetric analysis. It counts as protein assay.
The target of series [9] is T1, Hyaluronidase (Bos taurus). The experiment in a line: Inhibition of bovine testes hyaluronidase at 190 uM after 30 mins at pH 5 by turbidimetric analysis. Format: protein assay.
Series [10] has as its target T1, Hyaluronidase (Bos taurus). The series can be described thus: Inhibition of bovine testes hyaluronidase at 170 uM after 30 mins at pH 5 by turbidimetric analysis. Format: protein assay.
Series [11] addresses T1, Hyaluronidase (Bos taurus). The experiment in a line: Inhibition of bovine testes hyaluronidase at 100 uM after 30 mins at pH 5 by turbidimetric analysis. Format: protein assay.
The target of series [12] is T1, Hyaluronidase (Bos taurus). The series can be described thus: Inhibition of bovine testes hyaluronidase at 400 uM after 30 mins at pH 5 by turbidimetric analysis. It counts as protein assay.
In series [13] the target is T1, Hyaluronidase (Bos taurus). The series can be described thus: Inhibition of bovine testes hyaluronidase at 3800 uM after 30 mins at pH 5 by turbidimetric analysis. Format: protein assay.
Series [14] deals with T1, Hyaluronidase (Bos taurus). The experiment in a line: Inhibition of bovine testes hyaluronidase at 130 uM after 30 mins at pH 5 by turbidimetric analysis. It counts as protein assay.
In series [15] the target is T1, Hyaluronidase (Bos taurus). The series can be described thus: Inhibition of bovine testes hyaluronidase at 63 uM after 30 mins at pH 5 by turbidimetric analysis. Format: protein assay.
Series [16] deals with T1, Hyaluronidase (Bos taurus). The experiment in a line: Inhibition of bovine testes hyaluronidase at 80 uM after 30 mins at pH 5 by turbidimetric analysis. It counts as protein assay.
In series [17] the target is T1, Hyaluronidase (Bos taurus). The experiment in a line: Inhibition of bovine testes hyaluronidase at 2000 uM after 30 mins at pH 5 by turbidimetric analysis. Format: protein assay.
Series [18] addresses T1, Hyaluronidase (Bos taurus). The series can be described thus: Inhibition of bovine testes hyaluronidase at 150 uM after 30 mins at pH 5 by turbidimetric analysis. Format: protein assay.
A short description of series [19]: Inhibition of Streptococcus agalactiae 4755 hyaluronidase at pH 5.0 after 30 mins by turbidimetric analysis. Summed up:
(§2)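 SagHyal4755 (2.9 ng) with BSA and hyaluronan (2 mg/ml stock) in citrate–phosphate/NaCl buffer pH 5.0, 3.8% DMSO final, 30 min at 37 °C. Stopped by alkaline 2.5% CTAB, then 20 min at 25 °C. Residual-substrate turbidity read at 600 nm; no-inhibitor sample = 100%, no-enzyme sample = 0% activity. Enzyme-free compound controls were run.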

A short description of series [20]: Aqueous solubility of the compound in water. Format: physicochemical. Summed up:
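Turbidity at 600 nm of test compound in DMSO added to citrate–phosphate buffer (pH 5 and pH 7.4), water and BSA (0.2 mg/ml stock), at various concentrations, read against a water reference. Enzyme testing used only concentrations showing no turbidity.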

Series [21] relates to Streptococcus agalactiae. The experiment in a line: Inhibition of Streptococcus agalactiae 4755 hyaluronidase at 100 uM after 30 mins at pH 5.0 by turbidimetric analysis. The method in brief: as §2

As to `Cc1c(-c2ccc(O)cc2)n(C)c2ccc(O)cc12`, the IC50 (in general, the concentration needed to halve the response being measured) in series [1] was determined as 220 µM.
In series [1], `CCCCCCCn1c(-c2ccc(O)cc2)c(C)c2cc(O)ccc21` had a half-maximal inhibitory concentration (IC50) of 12 µM.
Molecule `CCCCCn1c(-c2ccc(O)cc2)c(C)c2cc(O)ccc21` yielded a 50% inhibitory concentration (IC50) in series [1] of 36 µM.
On to `O=C(Cc1ccccc1)n1c(=S)oc2ccccc21`, for which the IC50 is 69 µM in series [2] and 260 µM in [19]. In addition, the inhibition result in series [3], in series [4], in series [5], in series [6], in series [7] and in series [8] was “inactive” in each case. In addition, the inhibition result in series [9], in [10], in series [11], in [12], in series [13] and in series [14] was “inactive” throughout. Moreover, the inhibition result in series [15], in [16], in [17] and in series [18] was “inactive” each time.
With `O=C(OCc1ccccc1)n1c(=S)oc2ccccc21`, it took 556 µM to reach half-maximal inhibition in series [2] (IC50). Besides, the inhibition entry in [3], in [4], in [5], in series [6], in [7] and in series [8] was “inactive” in each case. Further, the inhibition result in series [9], in [10], in series [11], in series [12], in [13] and in series [14] was “inactive” in each case. In addition, the inhibition entry in series [15], in [16], in [17], in series [18] and in [21] was “inactive” each time. Moreover, in series [20], the solubility (in general, the dissolved amount per volume that the medium holds) was determined as 100 µM (≈ 28.5 µg/mL).
In [1], `CCCn1c(-c2ccc(O)cc2)c(C)c2cc(O)ccc21` came in with a 50% inhibitory concentration (IC50) of 160 µM.
Take `CC(=O)n1c(=S)n(C(C)=O)c2ccccc21`: the IC50 in series [2] is 5 µM; in series [1], 5 µM; in series [19] it was 160 µM. The inhibition entry in [3], in series [4], in series [5], in [6], in [7] and in series [8] was “inactive” in each case. For the same molecule, the inhibition entry in [9], in series [10], in [11], in [12], in series [13] and in series [14] was “inactive” each time. Further, the inhibition result in series [15], in [16], in series [17] and in series [18] was “inactive” each time.
Turning to `Sc1nc2ccccc2[nH]1` [2-MERCAPTOBENZIMIDAZOLE], the IC50 in series [2] was 1860 µM; in series [19], 1150 µM. In addition, the inhibition result in series [3], in [4], in series [5], in [6], in series [7] and in series [8] was “inactive” each time. Further, the inhibition result in series [9], in series [10], in series [11], in series [12], in [13] and in series [14] was “inactive” throughout. Also, the inhibition entry in [15], in series [16], in [17] and in series [18] was “inactive” in each case.
Consider `O=C(CCCc1ccccc1)n1c(=S)oc2ccccc21`, for which, in series [2], the midpoint of inhibition, the IC50, lay at 19 µM. The inhibition result in [3], in series [4], in series [5], in series [6], in series [7] and in [8] was “inactive” in each case. In addition, the inhibition result in series [9], in series [10], in series [11], in [12], in series [13] and in series [14] was “inactive” each time. The inhibition result in series [15], in [16], in [17] and in series [18] was “inactive” in each case. For the same molecule, the solubility in series [20] stood at 100 µM (≈ 29.7 µg/mL). Besides, the inhibition (usually the percentage by which the read-out fell short of the control) in series [21] worked out at 47%.
For the molecule `CC(=O)n1c(=S)oc2ccccc21`, the IC50 in series [2] came out at 42 µM; in series [19], 125 µM. For the same molecule, the inhibition entry in [3], in series [4], in series [5], in [6], in series [7] and in [8] was “inactive” throughout. Moreover, the inhibition entry in series [9], in series [10], in [11], in series [12], in series [13] and in series [14] was “inactive” throughout. Further, the inhibition result in series [15], in series [16], in [17] and in [18] was “inactive” throughout.
On to `O=C(CCc1ccccc1)n1c(=S)oc2ccccc21`, for which the concentration for half-maximal inhibition (IC50) in series [2] worked out at 24 µM; in [19] it was 15 µM. Moreover, the inhibition result in [3], in [4], in series [5], in series [6], in [7] and in series [8] was “inactive” in each case. The inhibition entry in [9], in [10], in [11], in series [12], in [13] and in series [14] was “inactive” each time. Moreover, the inhibition result in [15], in [16], in [17] and in [18] was “inactive” throughout.
In the case of `Cc1c(-c2ccc(O)cc2)[nH]c2ccc(O)cc12`, in [1], inhibition was half-maximal at 280 µM (IC50).

The record behind these values is ChEMBL document CHEMBL1817567, “Design of benzimidazole- and benzoxazole-2-thione derivatives as inhibitors of bacterial hyaluronan lyase” (Eur J Med Chem, 2011).
